From PMC3401285 (Bioorganic & medicinal chemistry letters, 2012)

What was measured:
Format in all cases: cell-based
human M4 receptor = biological target: T1, human M4 receptor (Homo sapiens, UniProt P08173); experiment: Calcium mobilization assay, potency determination; conditions: for %AChmax ± SEM: efficacy as % of maximal ACh response, hM4; for hM4 PAM activity (in words): hM4, text statement
T1 sequence (P08173 1-479): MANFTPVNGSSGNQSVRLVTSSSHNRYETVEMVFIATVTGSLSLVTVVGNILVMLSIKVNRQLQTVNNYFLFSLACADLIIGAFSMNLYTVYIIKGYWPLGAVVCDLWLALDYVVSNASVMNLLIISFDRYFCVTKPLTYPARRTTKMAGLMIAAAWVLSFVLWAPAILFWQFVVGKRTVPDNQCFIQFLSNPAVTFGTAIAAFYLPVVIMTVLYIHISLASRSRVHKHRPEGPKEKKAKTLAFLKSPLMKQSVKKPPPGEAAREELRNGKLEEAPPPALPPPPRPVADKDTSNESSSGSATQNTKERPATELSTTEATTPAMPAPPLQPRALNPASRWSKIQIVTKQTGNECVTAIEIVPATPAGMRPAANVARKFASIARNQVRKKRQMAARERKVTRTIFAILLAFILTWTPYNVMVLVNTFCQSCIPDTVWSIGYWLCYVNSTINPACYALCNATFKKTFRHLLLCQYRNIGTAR

M1 = biological target: T2, M1 (Homo sapiens, UniProt P11229); experiment: Muscarinic selectivity panel, calcium mobilization; conditions: concentration up to 30 µM
T2 sequence (P11229 1-460): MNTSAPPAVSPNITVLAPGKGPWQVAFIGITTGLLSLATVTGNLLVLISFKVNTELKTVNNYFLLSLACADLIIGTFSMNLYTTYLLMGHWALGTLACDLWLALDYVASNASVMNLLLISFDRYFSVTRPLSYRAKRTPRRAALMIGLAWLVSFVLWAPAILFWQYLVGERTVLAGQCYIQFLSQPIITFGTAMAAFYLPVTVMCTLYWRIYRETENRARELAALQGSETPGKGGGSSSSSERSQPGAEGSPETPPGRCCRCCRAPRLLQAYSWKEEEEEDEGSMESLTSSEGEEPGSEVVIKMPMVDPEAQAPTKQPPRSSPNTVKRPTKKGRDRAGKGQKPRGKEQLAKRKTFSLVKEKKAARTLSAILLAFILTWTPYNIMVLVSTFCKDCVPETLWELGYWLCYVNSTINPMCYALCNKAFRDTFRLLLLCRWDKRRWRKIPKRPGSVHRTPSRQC
How it was run: (§1)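 CHO cells stably expressing the human receptor (M1 transfected into CHO K1; M3 and M5 lines donated), grown in Ham's F-12, 10% heat-inactivated FBS, 20 mM HEPES, 500 µg/mL G418. Cells plated at 15,000/well overnight (37 °C, 5% CO2), then loaded 45 min at 37 °C with Fluo-4 AM in HBSS, 20 mM HEPES, 2.5 mM probenecid. Compound preincubated 144 s (0.3% DMSO final) before ACh; calcium read kinetically at 37 °C.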

M2 = biological target: T3, M2 (Homo sapiens, UniProt P08172); experiment: Muscarinic selectivity panel, calcium mobilization; conditions: concentration up to 30 µM
T3 sequence (P08172 1-466): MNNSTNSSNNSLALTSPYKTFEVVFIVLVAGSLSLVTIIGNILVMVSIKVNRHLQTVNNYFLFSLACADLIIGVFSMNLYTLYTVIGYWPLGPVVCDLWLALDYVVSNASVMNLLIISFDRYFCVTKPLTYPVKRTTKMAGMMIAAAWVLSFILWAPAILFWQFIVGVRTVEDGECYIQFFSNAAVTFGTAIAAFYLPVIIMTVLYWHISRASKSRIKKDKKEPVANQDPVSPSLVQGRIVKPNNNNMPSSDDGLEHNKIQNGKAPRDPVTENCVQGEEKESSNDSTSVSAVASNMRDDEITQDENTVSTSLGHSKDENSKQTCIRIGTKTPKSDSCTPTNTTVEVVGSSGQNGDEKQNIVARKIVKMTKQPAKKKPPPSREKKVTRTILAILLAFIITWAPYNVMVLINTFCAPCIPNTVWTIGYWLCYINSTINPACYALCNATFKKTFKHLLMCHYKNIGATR
How it was run: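 CHO cells stably expressing human M2 and cotransfected with chimeric Gqi5, grown in Ham's F-12, 10% heat-inactivated FBS, 20 mM HEPES, 500 µg/mL G418 plus 500 µg/mL hygromycin B. Plated at 15,000 cells/well overnight (37 °C, 5% CO2), then Fluo-4 AM loaded 45 min at 37 °C in HBSS, 20 mM HEPES, 2.5 mM probenecid. Compound preincubated 144 s (0.3% DMSO final) before ACh; fluorescence read at 37 °C.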

M3 = M3 (Homo sapiens, UniProt P20309); experiment: Muscarinic selectivity panel, calcium mobilization; conditions: concentration up to 30 µM
Chain of M3 (P20309 whole entry): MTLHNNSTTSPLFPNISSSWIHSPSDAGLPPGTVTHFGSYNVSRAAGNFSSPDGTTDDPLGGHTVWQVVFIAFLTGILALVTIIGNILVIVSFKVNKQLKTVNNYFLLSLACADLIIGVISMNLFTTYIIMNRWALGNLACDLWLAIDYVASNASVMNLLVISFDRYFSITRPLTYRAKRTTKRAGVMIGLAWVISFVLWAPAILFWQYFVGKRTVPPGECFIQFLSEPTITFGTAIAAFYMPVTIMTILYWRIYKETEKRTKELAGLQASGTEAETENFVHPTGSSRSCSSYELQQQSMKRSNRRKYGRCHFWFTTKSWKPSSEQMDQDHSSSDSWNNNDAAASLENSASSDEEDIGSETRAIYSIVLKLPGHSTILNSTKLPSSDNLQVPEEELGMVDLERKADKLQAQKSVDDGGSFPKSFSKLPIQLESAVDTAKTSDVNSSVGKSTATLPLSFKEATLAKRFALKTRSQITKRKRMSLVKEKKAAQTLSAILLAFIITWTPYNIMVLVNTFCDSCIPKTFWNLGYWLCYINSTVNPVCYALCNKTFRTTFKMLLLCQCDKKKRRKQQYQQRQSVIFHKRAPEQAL
How it was run: as §1

M5 = biological target: T4, M5 (Homo sapiens, UniProt P08912); experiment: Muscarinic selectivity panel, calcium mobilization; conditions: concentration up to 30 µM
T4 sequence (P08912 1-532): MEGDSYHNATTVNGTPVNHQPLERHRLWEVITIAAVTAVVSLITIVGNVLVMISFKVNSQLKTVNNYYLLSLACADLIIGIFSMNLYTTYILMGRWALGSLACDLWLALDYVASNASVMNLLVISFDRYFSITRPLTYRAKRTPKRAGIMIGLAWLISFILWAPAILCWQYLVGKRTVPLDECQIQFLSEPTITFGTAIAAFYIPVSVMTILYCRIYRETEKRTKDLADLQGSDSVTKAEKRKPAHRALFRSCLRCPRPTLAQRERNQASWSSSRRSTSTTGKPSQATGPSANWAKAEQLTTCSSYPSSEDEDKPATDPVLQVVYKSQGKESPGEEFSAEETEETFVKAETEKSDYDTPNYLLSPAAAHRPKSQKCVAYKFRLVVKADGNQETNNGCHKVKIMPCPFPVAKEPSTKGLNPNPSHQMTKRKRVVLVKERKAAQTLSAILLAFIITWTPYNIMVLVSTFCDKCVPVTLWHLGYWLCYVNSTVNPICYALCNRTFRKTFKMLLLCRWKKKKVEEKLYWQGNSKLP
How it was run: as §1

Compound	%AChmax ± SEM (human M4 receptor)	hM4 PAM activity (in words) (human M4 receptor)	also measured
COc1ccc(C)c2sc(NC(=O)C(C)C)nc12 [Compound 7]	Weak	–	–
COc1ccc(C)c2sc(NC(=O)C3CCCCO3)nc12 (centres unmarked) [Compound 16]	–	deleterious to activity	–
COc1ccc(C)c2sc(NC(=O)C3CCCOC3)nc12 (centres unmarked) [Compound 17]	–	deleterious to activity	–
COc1ccc(C)c2sc(NC(=O)c3ccncc3)nc12 [Compound 21, N-(4-methoxy-7-methylbenzo[d]thiazol-2-yl)isonicotinamide]	–	–	activity at M1 (M1): inactive; activity at M2 (M2): inactive; activity at M3 (M3): inactive; activity at M5 (M5): inactive
COc1ccc(C)c2sc(C(=O)Nc3ccncc3)nc12 [Compound 44]	Weak	–	–
COc1ccc(C)c2sc(C(=O)NC3CCCC3)nc12 [Compound 48]	Weak	–	–
COc1ccc(C)c2sc(C(=O)NC3COC3)nc12 [Compound 49]	Weak	–	–
O=C(Nc1nc2ccccc2s1)C1CCCCO1 (centres unmarked) [Compound 50]	–	not tolerated	–
